Results as given in ChEMBL document CHEMBL3244034, “Semisynthetic cephalosporins. Synthesis and structure-activity relationships of 7-(1-pyrryl)- and 7-(1-indolyl)acetamidocephalosporin derivatives” (1978).
≈ marks a conversion by molar mass, not a printed value. Calls of active or inactive are those of the source. The rule behind the calls is not given here.

Columns and labels:
Staphylococcus aureus [1] = assay: Antibacterial activity against benzylpenicillin-resistant Staphylococcus aureus after 17 hrs by serial two fold dilution method; type: functional
Summary of the method: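 Agar dilution MIC. Compound was serially diluted twofold in Mueller-Hinton agar. The surface was inoculated with a diluted 18-24-h broth culture […]. Plates were incubated 17 h at 37 °C. MIC was taken as the lowest concentration giving complete or virtually complete inhibition of visible growth.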

Staphylococcus aureus [2] = assay: Antibacterial activity against Staphylococcus aureus after 17 hrs by serial two fold dilution method; type: functional
Summary of the method: (§1)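 Agar dilution MIC: compound serially diluted twofold in Mueller-Hinton agar. Plate surfaces were inoculated with a suitably diluted 18-24-h broth culture and incubated 17 h at 37 °C. MIC was read as the lowest concentration giving complete or virtually complete inhibition of visible growth.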

[3] = system: Staphylococcus epidermidis; assay: Antibacterial activity against Staphylococcus epidermidis after 17 hrs by serial two fold dilution method; type: functional; summary of the method: as §1
Enterococcus faecalis = assay: Antibacterial activity against Staphylococcus faecalis after 17 hrs by serial two fold dilution method; type: functional; summary of the method: as §1
Streptococcus pneumoniae = assay: Antibacterial activity against Streptococcus pneumoniae after 17 hrs by serial two fold dilution method; type: functional; summary of the method: as §1
Streptococcus pyogenes [4] = assay: Antibacterial activity against Streptococcus pyogenes after 17 hrs by serial two fold dilution method; type: functional; summary of the method: as §1
Klebsiella aerogenes = assay: Antibacterial activity against Enterobacter aerogenes after 17 hrs by serial two fold dilution method; type: functional
Enterobacter cloacae = assay: Antibacterial activity against Enterobacter cloacae after 17 hrs by serial two fold dilution method; type: functional
Escherichia coli [5] = assay: Antibacterial activity against Escherichia coli after 17 hrs by serial two fold dilution method; type: functional; summary of the method: as §1
Klebsiella pneumoniae [6] = assay: Antibacterial activity against Klebsiella pneumoniae after 17 hrs by serial two fold dilution method; type: functional; summary of the method: as §1
Proteus mirabilis [7] = assay: Antibacterial activity against Proteus mirabilis after 17 hrs by serial two fold dilution method; type: functional; summary of the method: as §1
Proteus vulgaris = assay: Antibacterial activity against Proteus vulgaris after 17 hrs by serial two fold dilution method; type: functional; summary of the method: as §1
Providencia stuartii = assay: Antibacterial activity against Providencia stuartii after 17 hrs by serial two fold dilution method; type: functional; summary of the method: as §1
Pseudomonas aeruginosa = assay: Antibacterial activity against Pseudomonas aeruginosa after 17 hrs by serial two fold dilution method; type: functional; summary of the method: as §1
Salmonella [8] = assay: Antibacterial activity against Salmonella schottmuelleri after 17 hrs by serial two fold dilution method; type: functional; summary of the method: as §1
Staphylococcus aureus [9] = assay: Antibacterial activity against benzylpenicillin-resistant Staphylococcus aureus infected in sc dosed CD1 mouse assessed as host survival administered 1 and 4 hrs after infection measured on day 4; type: functional
Summary of the method: (§2)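 Male albino CD-1 mice, 20 (± 1) g, infected intraperitoneally with a bacterial suspension giving uniformly lethal infection. Groups of ten mice were treated subcutaneously with antibiotic at 1 and 4 h post-infection. Survival over 4 days was recorded.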

Streptococcus pyogenes [10] = assay: Antibacterial activity against Streptococcus pyogenes infected in sc dosed CD1 mouse assessed as host survival administered 1 and 4 hrs after infection measured on day 4; type: functional; summary of the method: as §2
Escherichia coli [11] = assay: Antibacterial activity against Escherichia coli infected in sc dosed CD1 mouse assessed as host survival administered 1 and 4 hrs after infection measured on day 4; type: functional; summary of the method: as §2
Klebsiella pneumoniae [12] = assay: Antibacterial activity against Klebsiella pneumoniae infected in sc dosed CD1 mouse assessed as host survival administered 1 and 4 hrs after infection measured on day 4; type: functional; summary of the method: as §2
Proteus mirabilis [13] = assay: Antibacterial activity against Proteus mirabilis infected in sc dosed CD1 mouse assessed as host survival administered 1 and 4 hrs after infection measured on day 4; type: functional; summary of the method: as §2
Salmonella [14] = assay: Antibacterial activity against Salmonella schottmuelleri infected in sc dosed CD1 mouse assessed as host survival administered 1 and 4 hrs after infection measured on day 4; type: functional; summary of the method: as §2
Neisseria gonorrhoeae = assay: Antibacterial activity against Neisseria gonorrhoeae after 17 hrs by serial two fold dilution method; type: functional, organism-based
Haemophilus influenzae = assay: Antibacterial activity against Haemophilus influenzae after 17 hrs by serial two fold dilution method; type: functional, organism-based
Bacteroides fragilis = assay: Antibacterial activity against Bacteroides fragilis after 17 hrs by serial two fold dilution method; type: functional, organism-based
Fusobacterium varium = assay: Antibacterial activity against Fusobacterium varium after 17 hrs by serial two fold dilution method; type: functional, organism-based

Row | SMILES | MIC (Staphylococcus aureus [1]) [µg/mL] | MIC (Staphylococcus aureus [2]) [µg/mL] | MIC [3] [µg/mL] | MIC (Enterococcus faecalis) [µg/mL] | MIC (Streptococcus pneumoniae) [µg/mL] | MIC (Streptococcus pyogenes [4]) [µg/mL] | MIC (Klebsiella aerogenes) [µg/mL] | MIC (Enterobacter cloacae) [µg/mL] | MIC (Escherichia coli [5]) [µg/mL] | MIC (Klebsiella pneumoniae [6]) [µg/mL] | MIC (Proteus mirabilis [7]) [µg/mL] | MIC (Proteus vulgaris) [µg/mL] | MIC (Providencia stuartii) [µg/mL] | MIC (Pseudomonas aeruginosa) [µg/mL] | MIC (Salmonella [8]) [µg/mL] | other results
1 | CC(=O)OCC1=C(C(=O)O)N2C(=O)[C@@H](NC(=O)Cc3cccs3)[C@H]2SC1 [CEPHALOTHIN] | 0.4 (≈ 1.01 µM) | 0.1 (≈ 0.252 µM) | 0.4 (≈ 1.01 µM) | 100 (≈ 252 µM) | 0.1 (≈ 0.252 µM) | 0.1 (≈ 0.252 µM) | > 50 | > 100 | 6.2 (≈ 15.6 µM) | 3.1 (≈ 7.82 µM) | 6.2 (≈ 15.6 µM) | > 100 | 100 (≈ 252 µM) | > 100 | 0.8 (≈ 2.02 µM) | –
2 | CC(=O)OCC1=C(C(=O)O)N2C(=O)[C@@H](NC(=O)Cn3cccc3C=O)[C@H]2SC1 | 1.6 (≈ 3.93 µM) | 0.8 (≈ 1.96 µM) | 3.1 (≈ 7.61 µM) | > 100 | – | 0.4 (≈ 0.982 µM) | > 100 | > 100 | 100 (≈ 245 µM) | 50 (≈ 123 µM) | 100 (≈ 245 µM) | > 100 | > 100 | > 100 | 50 (≈ 123 µM) | –
3 | CC1=C(C(=O)O)N2C(=O)[C@@H](NC(=O)Cn3ccc4ccccc43)[C@H]2SC1 | 3.1 (≈ 8.35 µM) | 1.6 (≈ 4.31 µM) | 6.2 (≈ 16.7 µM) | > 100 | 1.6 (≈ 4.31 µM) | 0.8 (≈ 2.15 µM) | > 100 | > 100 | > 100 | > 100 | > 100 | > 100 | > 100 | > 100 | > 100 | –
4 | Cc1nnc(SCC2=C(C(=O)O)N3C(=O)[C@@H](NC(=O)Cn4cccc4C=O)[C@H]3SC2)s1 | 0.8 (≈ 1.67 µM) | 0.4 (≈ 0.834 µM) | 1.6 (≈ 3.34 µM) | > 100 | 0.2 (≈ 0.417 µM) | 0.2 (≈ 0.417 µM) | > 100 | > 100 | 50 (≈ 104 µM) | 50 (≈ 104 µM) | 100 (≈ 209 µM) | > 100 | > 100 | > 100 | 12.5 (≈ 26.1 µM) | –
5 | Cn1nnnc1SCC1=C(C(=O)O)N2C(=O)[C@@H](NC(=O)Cn3cccc3)[C@H]2SC1 | 0.8 (≈ 1.84 µM) | 0.4 (≈ 0.919 µM) | 1.6 (≈ 3.67 µM) | > 100 | 0.1 (≈ 0.23 µM) | 0.1 (≈ 0.23 µM) | 25 (≈ 57.4 µM) | 6.2 (≈ 14.2 µM) | 0.8 (≈ 1.84 µM) | 1.6 (≈ 3.67 µM) | 6.2 (≈ 14.2 µM) | > 100 | 6.2 (≈ 14.2 µM) | > 100 | 0.4 (≈ 0.919 µM) | ED50 (Staphylococcus aureus [9]): 72 mg/kg; ED50 (Streptococcus pyogenes [10]): 2.3 mg/kg; ED50 (Escherichia coli [11]): 2.5 mg/kg; ED50 (Klebsiella pneumoniae [12]): 67 mg/kg; ED50 (Proteus mirabilis [13]): 100 mg/kg; ED50 (Salmonella [14]): 2.5 mg/kg; Activity (Neisseria gonorrhoeae): inactive; Activity (Haemophilus influenzae): inactive; Activity (Bacteroides fragilis): inactive; Activity (Fusobacterium varium): inactive
6 | Cc1nnc(SCC2=C(C(=O)O)N3C(=O)[C@@H](NC(=O)Cn4cccc4)[C@H]3SC2)s1 | 0.8 (≈ 1.77 µM) | 0.2 (≈ 0.443 µM) | 0.8 (≈ 1.77 µM) | > 100 | 0.1 (≈ 0.221 µM) | 0.1 (≈ 0.221 µM) | 100 (≈ 221 µM) | 100 (≈ 221 µM) | 12.5 (≈ 27.7 µM) | 6.2 (≈ 13.7 µM) | 25 (≈ 55.4 µM) | > 100 | 25 (≈ 55.4 µM) | > 100 | 6.2 (≈ 13.7 µM) | –
